Reference: ChEMBL document CHEMBL2413033, “Design and synthesis of novel series of 5-HT6 receptor ligands having indole, a central aromatic core and 1-amino-4 methyl piperazine as a positive ionizable group” (Bioorg Med Chem, 2013)

Assays:
Type in all cases: functional, cell-based
[1] = molecular target: T1, 5-hydroxytryptamine receptor 6 (Homo sapiens, UniProt P50406); assay: Antagonist activity at human recombinant 5HT6 receptor expressed in HEK293 cells assessed as inhibition of 5HT-induced cAMP accumulation at 10 uM pretreated for 10 mins before 5HT addition measured after 1 hr relative to control
How it was run: (§1)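 Cells kept at 37 °C under 5% CO2/95% air were suspended in PBS with 2 mM IBMX. They were pretreated with compound (or not) for 10 min, then stimulated with 5-HT for 30 min. HTRF cAMP detection used d2-labelled cAMP and cryptate-labelled anti-cAMP antibody, 1 h at room temperature. Read-out was excitation 314 nm, emission 668 and 620 nm. Results are percent inhibition versus untreated controls.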

[2] = molecular target: 5-hydroxytryptamine receptor 7 (Homo sapiens) (UniProt P34969); assay: Antagonist activity at human recombinant 5HT7 receptor expressed in HEK293 cells assessed as inhibition of 5HT-induced cAMP accumulation at 10 uM pretreated for 10 mins before 5HT addition measured after 1 hr relative to control; how it was run: as §1
[3] = molecular target: 5-hydroxytryptamine receptor 4 (Homo sapiens) (UniProt Q13639); assay: Antagonist activity at human recombinant 5HT4 receptor expressed in HEK293 cells assessed as inhibition of 5HT-induced cAMP accumulation at 10 uM pretreated for 10 mins before 5HT addition measured after 1 hr relative to control; how it was run: as §1
[4] = molecular target: T1, 5-hydroxytryptamine receptor 6; assay: Antagonist activity at human recombinant 5HT6 receptor expressed in HEK293 cells assessed as inhibition of 5HT-induced cAMP accumulation pretreated for 10 mins before 5HT addition measured after 1 hr; how it was run: as §1

5-hydroxytryptamine receptor 7 (Homo sapiens), sequence (P34969 whole entry): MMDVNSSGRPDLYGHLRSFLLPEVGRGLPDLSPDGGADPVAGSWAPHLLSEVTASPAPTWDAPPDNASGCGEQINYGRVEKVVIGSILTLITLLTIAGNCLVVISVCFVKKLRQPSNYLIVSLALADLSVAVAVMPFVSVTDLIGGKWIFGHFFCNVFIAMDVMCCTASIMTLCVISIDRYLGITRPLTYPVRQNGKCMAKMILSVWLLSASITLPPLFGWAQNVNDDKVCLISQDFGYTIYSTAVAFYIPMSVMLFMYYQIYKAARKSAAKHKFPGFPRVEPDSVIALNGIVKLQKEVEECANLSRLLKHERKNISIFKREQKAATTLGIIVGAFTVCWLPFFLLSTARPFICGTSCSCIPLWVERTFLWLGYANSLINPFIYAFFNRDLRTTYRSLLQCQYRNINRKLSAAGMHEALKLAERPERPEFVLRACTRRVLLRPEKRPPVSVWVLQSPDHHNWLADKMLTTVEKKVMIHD
T1 sequence (P50406 whole entry): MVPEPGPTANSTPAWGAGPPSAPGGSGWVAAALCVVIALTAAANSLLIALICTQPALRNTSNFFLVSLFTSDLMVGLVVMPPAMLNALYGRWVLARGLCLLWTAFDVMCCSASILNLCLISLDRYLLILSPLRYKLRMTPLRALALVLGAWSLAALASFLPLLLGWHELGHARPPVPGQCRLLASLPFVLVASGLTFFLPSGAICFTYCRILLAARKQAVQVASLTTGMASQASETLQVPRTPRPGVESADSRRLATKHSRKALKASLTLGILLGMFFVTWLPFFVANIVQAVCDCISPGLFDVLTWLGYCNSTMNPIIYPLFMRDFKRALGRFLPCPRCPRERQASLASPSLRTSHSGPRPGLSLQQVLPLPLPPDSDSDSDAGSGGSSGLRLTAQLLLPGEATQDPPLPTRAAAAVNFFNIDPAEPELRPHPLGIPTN
5-hydroxytryptamine receptor 4 (Homo sapiens), sequence (Q13639 whole entry): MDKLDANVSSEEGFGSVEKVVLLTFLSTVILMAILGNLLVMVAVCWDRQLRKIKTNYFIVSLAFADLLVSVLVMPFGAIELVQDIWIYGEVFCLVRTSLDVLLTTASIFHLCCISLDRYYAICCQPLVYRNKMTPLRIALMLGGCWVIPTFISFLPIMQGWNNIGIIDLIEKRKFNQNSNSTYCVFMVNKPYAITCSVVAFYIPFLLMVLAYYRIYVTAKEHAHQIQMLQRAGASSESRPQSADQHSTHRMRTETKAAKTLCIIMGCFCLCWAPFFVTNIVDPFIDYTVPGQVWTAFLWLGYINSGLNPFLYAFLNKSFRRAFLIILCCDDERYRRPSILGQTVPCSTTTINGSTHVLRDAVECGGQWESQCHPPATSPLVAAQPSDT

| Compound | inhibition [1] [%] | inhibition [2] [%] | inhibition [3] [%] | IC50 [4] [µM] |
| --- | --- | --- | --- | --- |
| Cc1c(C)c(S(=O)(=O)n2c(-c3ccccc3)c(/C=N/N3CCN(C)CC3)c3ccccc32)c(C)c2c1OC(C)(C)C2 | 22.4 | – | – | – |
| COc1ccc(NS(=O)(=O)c2ccc(I)cc2)cc1N1CCN(C)CC1 | – | 5 | 5.8 | – |
| CN1CCN(/N=C/c2c(-c3ccccc3)n(S(=O)(=O)c3cccc4ccccc34)c3ccccc23)CC1 | 54 | 5 | 9.4 | 6.6 |
| CCCCN(CCCC)c1cccc2c(S(=O)(=O)n3c(C)c(/C=N/N4CCN(C)CC4)c4ccccc43)cccc12 | 44.6 | – | – | – |
| CN1CCN(/N=C/c2c(-c3ccccc3)n(S(=O)(=O)c3cn(C)cn3)c3ccccc23)CC1 | 67.4 | 46.4 | 31.1 | 3.6 |
| CN1CCN(/N=C/c2c(-c3ccccc3)n(S(=O)(=O)c3cccc4c(N(C)C)cccc34)c3ccccc23)CC1 | 85.3 | 42.2 | 65 | 1.4 |
| CN1CCN(/N=C/c2c(-c3ccccc3)n(S(=O)(=O)Cc3ccccc3)c3ccccc23)CC1 | 36.5 | – | – | – |
| CC1CCN(CC[C@H]2CCCN2S(=O)(=O)c2cccc(O)c2)CC1 | – | 104 | – | – |
| CCCCN(CCCC)c1cccc2c(S(=O)(=O)n3c(-c4ccccc4)c(/C=N/N4CCN(C)CC4)c4ccccc43)cccc12 | 21.8 | – | – | – |
| COc1cc(C)c(Cl)cc1S(=O)(=O)n1c(-c2ccccc2)c(/C=N/N2CCN(C)CC2)c2ccccc21 | 55.3 | 72.8 | 13 | 7.4 |
| CCCCc1ccc(S(=O)(=O)n2c(-c3ccccc3)c(/C=N/N3CCN(C)CC3)c3ccccc32)cc1 | 14.3 | – | – | – |
| CN1CCN(/N=C/c2c(-c3ccccc3)n(S(=O)(=O)c3ccc(OC(F)(F)F)cc3)c3ccccc23)CC1 | 38.7 | – | – | – |
| COc1cc(C)c(Cl)cc1S(=O)(=O)n1c(C)c(/C=N/N2CCN(C)CC2)c2ccccc21 | 88.6 | 18.4 | 17.9 | 2.4 |
| CN1CCN(/N=C/c2c(-c3ccccc3)n(S(=O)(=O)c3ccc4ccccc4c3)c3ccccc23)CC1 | 39.6 | – | – | – |
| Cc1c(C)c(S(=O)(=O)n2c(-c3ccccc3)c(/C=N/N3CCN(C)CC3)c3ccccc32)c(C)c2c1OC(C)(C)CC2 | 20.6 | – | – | – |

Results, then the compound that gave them:

| inhibition [1] [%] | inhibition [2] [%] | inhibition [3] [%] | IC50 [4] [µM] | Compound |
| --- | --- | --- | --- | --- |
| 16.1 | – | – | – | Cc1c(/C=N/N2CCN(C)CC2)c2ccccc2n1S(=O)(=O)c1ccc(/N=N/c2ccc(N(C)C)cc2)cc1 |
| 83.5 | 34.6 | 79.9 | 1.8 | CN1CCN(/N=C/c2c(-c3ccccc3)n(S(=O)(=O)c3ccccc3)c3ccccc23)CC1 |
| 30.5 | – | – | – | CN1CCN(/N=C/c2c(-c3ccccc3)n(S(=O)(=O)c3ccc(Cl)cc3)c3ccccc23)CC1 |
| 24.3 | – | – | – | CN1CCN(/N=C/c2c(-c3ccccc3)n(S(=O)(=O)c3ccc(I)cc3)c3ccccc23)CC1 |
| 49.1 | – | – | – | Cc1ccc(S(=O)(=O)n2c(C)c(/C=N/N3CCN(C)CC3)c3ccccc32)cc1 |
| 15.1 | – | – | – | Cc1c(/C=N/N2CCN(C)CC2)c2ccccc2n1S(=O)(=O)c1ccc(-c2ccccc2)cc1 |
| 12.2 | – | – | – | CCc1ccc2ccccc2c1S(=O)(=O)n1c(C)c(/C=N/N2CCN(C)CC2)c2ccccc21 |
| 78.9 | 17.1 | 92.2 | 2.04 | Cc1c(/C=N/N2CCN(C)CC2)c2ccccc2n1S(=O)(=O)c1ccc2ccccc2c1 |
| 71.7 | 12.3 | 83 | 4.74 | Cc1c(/C=N/N2CCN(C)CC2)c2ccccc2n1S(=O)(=O)c1ccc(F)cc1 |
| 35.4 | – | – | – | CC(C)c1ccc(S(=O)(=O)n2c(-c3ccccc3)c(/C=N/N3CCN(C)CC3)c3ccccc32)cc1 |
| 0.1 | – | – | – | Cc1c(/C=N/N2CCN(C)CC2)c2ccccc2n1S(=O)(=O)c1ccc(-c2ccc(Cl)cc2)cc1 |
| 74.2 | 28.5 | 37.3 | 2.9 | CN1CCN(/N=C/c2c(-c3ccccc3)n(S(=O)(=O)c3ccc(F)cc3)c3ccccc23)CC1 |
| 33.2 | – | – | – | Cc1ccc(S(=O)(=O)n2c(-c3ccccc3)c(/C=N/N3CCN(C)CC3)c3ccccc32)cc1 |
| 31.2 | – | – | – | COc1ccc(S(=O)(=O)n2c(-c3ccccc3)c(/C=N/N3CCN(C)CC3)c3ccccc32)cc1 |
| 27.2 | – | – | – | Cc1c(/C=N/N2CCN(C)CC2)c2ccccc2n1S(=O)(=O)c1ccc(Cl)c2nonc12 |
| 9.5 | – | – | – | Cc1c(/C=N/N2CCN(C)CC2)c2ccccc2n1S(=O)(=O)c1cccc2c(N(C)C)cccc12 |
| 13.5 | – | – | – | Cc1c(/C=N/N2CCN(C)CC2)c2ccccc2n1S(=O)(=O)c1ccc(I)cc1 |
| 52.4 | – | – | – | Cc1c(/C=N/N2CCN(C)CC2)c2ccccc2n1S(=O)(=O)c1ccc([N+](=O)[O-])cc1 |
